From ChEMBL document CHEMBL4014261, “Design, Synthesis, and Antimicrobial Evaluation of a Novel Bone-Targeting Bisphosphonate-Ciprofloxacin Conjugate for the Treatment of Osteomyelitis Biofilms” (J Med Chem, 2017) come the findings set out here.

Molecules are shown by their SMILES. Values after ≈ are worked out from the molar mass of the structure shown. Active and inactive are the calls of the source. The rule behind the calls is not given here.

Series [1] has as its system Staphylococcus aureus. Nature of the series: Antibacterial activity against methicillin-sensitive Staphylococcus aureus isolate 2 planktonic cells after 24 hrs by microdilution assay. It is filed as functional. To be noted: isolate 2, 24 h. The method, boiled down:
(§1)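 Planktonic cells at 1 × 10^5 CFU/mL were exposed to compound, and A580 was read at 0 h and after 24 h at 37 °C with shaking. Controls were medium plus microbes, with 1% (v/v) DMSO where the solvent was used. Relative cell number was calculated against the control. Results were confirmed by subculture in fresh medium (48 h, 37 °C) and plating. Conjugate concentrations were expressed as parent-antibiotic equivalents.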

In series [2] the test system is Staphylococcus aureus. Nature of the series: Antibacterial activity against methicillin-sensitive Staphylococcus aureus isolate 3 planktonic cells after 24 hrs by microdilution assay. Format: functional. To be noted: isolate 3, 24 h. The essentials:
as §1
(In general: Dilution methods test growth across graded concentrations, often in twofold steps.)

In series [3] the test system is Staphylococcus aureus. Briefly: Antibacterial activity against methicillin-sensitive Staphylococcus aureus isolate 4 planktonic cells after 24 hrs by microdilution assay. Format: functional. The note with it: isolate 4, 24 h. The method, boiled down:
as §1

Series [4] concerns Staphylococcus aureus. Nature of the series: Antibacterial activity against methicillin-sensitive Staphylococcus aureus isolate 6 planktonic cells after 24 hrs by microdilution assay. Format: functional. To be noted: isolate 6, 24 h. The method, boiled down:
as §1

For series [5], the system named is Staphylococcus aureus. Briefly: Antibacterial activity against methicillin-sensitive Staphylococcus aureus ATCC 6538 planktonic cells after 24 hrs by microdilution assay. It is filed as functional. To be noted: ATCC 6538, 24 h. The method, boiled down:
as §1

Series [6] has as its system Staphylococcus aureus. Nature of the series: Ratio of MIC50 for methicillin-sensitive Staphylococcus aureus ATCC 6538 planktonic cells at pH 5 to MIC50 for methicillin-sensitive Staphylococcus aureus ATCC 6538 planktonic cells at pH 7.4. Format: functional. The method, boiled down: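 Planktonic ATCC 6538 was tested by microdilution in medium adjusted to pH 5 or pH 7.4 with KOH or HCl, with pH checked by universal indicator. MIC50 was determined at each pH.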

Series [7] relates to Staphylococcus aureus. Briefly: Bactericidal activity against methicillin-resistant Staphylococcus aureus MR4-CIPS planktonic cells assessed as reduction in bacterial growth at 7.8 ug/ml after 2 hrs by time kill assay. It is filed as functional. The essentials:
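Time-kill per CLSI on planktonic cultures, set up as the microdilution assay: 1 × 10^5 CFU/mL, 37 °C with shaking. A580 is read at 0, 1, 2, 4, 8, 16 and 24 h, and growth is expressed relative to untreated medium + microbes control. Concentrations are parent-antibiotic equivalents.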

Series [8] has as its system Staphylococcus aureus. Briefly: Bactericidal activity against Staphylococcus aureus ATCC 6538 biofilm using polystyrene as substrate assessed as reduction in colony forming units after 24 hrs. It is filed as functional. The method, boiled down: (§2)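 Biofilms were started from a 1 McFarland suspension, allowed to adhere 4 h at 37 °C on HA discs or polystyrene well bottoms, then rinsed. They were exposed 24 h at 37 °C to TSB containing 0.24–125 mg/L compound. Cells were detached in 0.5% saponin by 1 min vortexing, serially diluted and plated on Columbia (S. aureus) or MacConkey (P. aeruginosa) agar, 37 °C, 24 h. Read-out was mean CFU/mm² ± SEM; HA area was measured by X-ray tomography.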

The test system of series [9] is Staphylococcus aureus. Nature of the series: Bactericidal activity against Staphylococcus aureus ATCC 6538 biofilm using hydroxyapatite as substrate assessed as reduction in colony forming units after 24 hrs. Format: functional. The method, boiled down:
as §2

The subject of series [10] is Pseudomonas aeruginosa. Nature of the series: Bactericidal activity against Pseudomonas aeruginosa ATCC 15442 biofilm using hydroxyapatite as substrate assessed as reduction in colony forming units at 50 ug/ml at pH 4.8 to 7.4 after 24 hrs. Format: functional.
Series [11] has as its system Staphylococcus aureus. Briefly: Antibiofilm activity against Staphylococcus aureus ATCC 6538 assessed as reduction in bacterial adherence to HA at 15.6 to 250 ug/ml pretreated with HA for 24 hrs followed by organism inoculation measured after 24 hrs. Format: functional. The essentials:
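HA spherules (final 10 mg/mL) in TSB were preincubated 24 h at 37 °C with shaking with compound (final 0.12–250 mg/L), then pelleted and the supernatant discarded. They were inoculated with 1 mL S. aureus at 10^5 CFU/mL. A580 was read at 0 and 24 h (37 °C, shaking) against controls without spherules and spherules without compound; spherules were also plated for CFU.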

Series [12] concerns Staphylococcus aureus. Briefly: Antibiofilm activity against Staphylococcus aureus ATCC 6538 assessed as CFU counts at 1 ug/mL pretreated with HA for 24 hrs followed by organism inoculation measured after 24 hrs (reference value: 4.5 x 10^10CFU). It is filed as functional. The essentials:
(§3)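 HA discs were soaked 24 h at 37 °C in 2 mL compound solution, with DMSO or phosphate-buffer controls, then rinsed 3× with sterile water. Discs were inoculated with 2 mL of 0.5 McFarland S. aureus ATCC 6538 for biofilm formation. Biofilm CFU were counted after 24 h growth.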

Series [13] relates to Staphylococcus aureus. Briefly: Antibiofilm activity against Staphylococcus aureus ATCC 6538 assessed as CFU counts at 5 ug/mL pretreated with HA for 24 hrs followed by organism inoculation measured after 24 hrs (reference value: 4.5 x 10^10CFU). It is filed as functional. The essentials:
as §3

Series [14] deals with Staphylococcus aureus. Briefly: Antibiofilm activity against Staphylococcus aureus ATCC 6538 assessed as CFU counts at 10 ug/mL pretreated with HA for 24 hrs followed by organism inoculation measured after 24 hrs (reference value: 4.5 x 10^10CFU). Format: functional. The essentials:
as §3

Series [15] deals with Staphylococcus aureus. Briefly: Antibiofilm activity against Staphylococcus aureus ATCC 6538 assessed as CFU counts at 25 ug/mL pretreated with HA for 24 hrs followed by organism inoculation measured after 24 hrs (reference value: 4.5 x 10^10CFU). It is filed as functional. The essentials: as §3
Series [16] concerns Staphylococcus aureus. Nature of the series: Antibiofilm activity against Staphylococcus aureus ATCC 6538 assessed as CFU counts at 50 ug/mL pretreated with HA for 24 hrs followed by organism inoculation measured after 24 hrs (reference value: 4.5 x 10^10CFU). Format: functional. The method, boiled down: as §3
For series [17], the system named is Staphylococcus aureus. Briefly: Antibiofilm activity against Staphylococcus aureus ATCC 6538 assessed as CFU counts at 100 ug/mL pretreated with HA for 24 hrs followed by organism inoculation measured after 24 hrs (reference value: 4.5 x 10^10CFU). It is filed as functional. The method, boiled down:
as §3

The test system of series [18] is Aggregatibacter actinomycetemcomitans. Briefly: Antibiofilm activity against Aggregatibacter actinomycetemcomitans D7S-5 using hydroxyapatite as substrate at >15 ug/mL after 24 hrs. Format: functional.
Series [19] shares this test system. Briefly: Antibiofilm activity against Aggregatibacter actinomycetemcomitans infected in jawbone peri-implant osteomyelitis Sprague-Dawley rat model assessed as reduction in bacterial count in bone at 0.1 to 1 mg/kg, ip single dose measured after 1 week post pharmacotherapy. Format: functional, organism-based. The essentials:
(§4)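 Rats carried two titanium implants each, preinoculated with A. actinomycetemcomitans D7S-1 biofilm (10^9 CFU), placed bilaterally in palatal bone. One week after surgery, randomized groups received i.p. doses in sterile saline; the negative control was endotoxin-free saline. One week after treatment, 1 cm² peri-implant tissue and bone were homogenized in 0.5% saponin, serially diluted 10-fold and spread-plated on modified TSB (37 °C, 5% CO2, 48 h). Read-out was CFU/g and mean log10 reduction; analysts were blinded.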

For series [20], the system named is Rattus norvegicus. Briefly: Toxicity in jawbone peri-implant osteomyelitis Sprague-Dawley rat model infected with Aggregatibacter actinomycetemcomitans assessed as cutaneous injection-site reactions at 0.1 to 10 mg/kg, ip single dose measured after 1 week post pharmacotherapy. The note with it: in vivo, 168 h. Format: organism-based. The essentials: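 Rats bearing infected palatal implants received i.p. dosing in sterile saline. They were observed during therapy for cutaneous injection-site reactions, inflammation and gross tolerability issues, and were euthanized one week after pharmacotherapy.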

Series [21] deals with Aggregatibacter actinomycetemcomitans. Nature of the series: Antibiofilm activity against Aggregatibacter actinomycetemcomitans infected in jawbone peri-implant osteomyelitis Sprague-Dawley rat model assessed as mean CFU count/gram at 10 mg/kg, ip single dose measured after 1 week post pharmacotherapy. It is filed as functional, organism-based. The method, boiled down:
as §4

For series [22] the test system is unchanged. Briefly: Antibiofilm activity against Aggregatibacter actinomycetemcomitans infected in jawbone peri-implant osteomyelitis Sprague-Dawley rat model assessed as mean CFU count/gram at 0.3 mg/kg, ip administered 3 times per week measured after 1 week post pharmacotherapy. It is filed as functional, organism-based. The essentials:
as §4

With `O=C(O)c1cn(C2CC2)c2cc(N3CCN(C(=O)Oc4ccc(CC(P(=O)(O)O)P(=O)(O)O)cc4)CC3)c(F)cc2c1=O`, the MIC in series [1] was 0.49 µg/mL (≈ 0.766 µM); in series [2], 0.49 µg/mL (≈ 0.766 µM); in series [3] it was 3.9 µg/mL (≈ 6.1 µM); in series [4] it was 7.8 µg/mL (≈ 12.2 µM); in series [5] it was 31.2 µg/mL (≈ 48.8 µM). Besides, the Ratio in series [6] came to 0.5. Further, the outcome in [7], in [10], in [11], in series [14], in series [15] and in series [16] was Active. In addition, the outcome in [17], in series [18], in series [19], in series [21] and in series [22] was Active. Also, the results for the MBIC50 in [8] and in series [9] were 15.6 to 31.2 µg/mL and 16 µg/mL, respectively. In series [9], the MBIC90 came to 100 µg/mL. In addition, the Activity in series [12] is reported as 7.1 ×10¹⁰ CFU; in series [13], 3.3 ×10⁹ CFU; in series [20], “Non-Toxic”.

Broadly, the MIC is the lowest concentration found to suppress growth. A high value points to a less susceptible organism.
